# Measured values as given in ChEMBL document CHEMBL1143595, “Synthesis and activity of substituted anthraquinones against a human filarial parasite, Brugia malayi” (2005).
# How the values were obtained:
# Brugia malayi [1] = assay: Antifilarial activity against Brugia malayi (female) at 5 ppm in the first 5 days (100% mortality); type: functional; settings: 120 h
# Brugia malayi [2] = assay: Compound causing 100% mortality of Brugia malayi female adult worms at 6.25 ppm concentration; type: functional
# Summary of the method: (§1)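 Dose-response on adult female B. malayi in RPMI 1640 with penicillin/streptomycin. Concentrations ranged from 50 to 3.12 ppm, with compounds delivered in DMSO; solvent controls received 2% DMSO. Movement and mortality were monitored daily. Read-out was days to 100% worm mortality at each concentration.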
# Brugia malayi [3] = assay: Antifilarial activity against Brugia malayi (male) at 5 ppm in the first 5 days (100% mortality); type: functional; settings: 120 h
# Brugia malayi [4] = assay: Compound causing 100% mortality of Brugia malayi female adult worms at 12.5 ppm concentration; type: functional; summary of the method: as §1
# Brugia malayi [5] = assay: Compound causing 100% mortality of Brugia malayi female adult worms at 50 ppm concentration; type: functional; summary of the method: as §1
# Brugia malayi [6] = assay: Compound causing 100% mortality of Brugia malayi female adult worms at 3.125 ppm concentration; no mortality; type: functional, organism-based; summary of the method: as §1
# Brugia malayi [7] = assay: Compound causing 100% mortality of Brugia malayi female adult worms at 25 ppm concentration; type: functional; summary of the method: as §1
# Brugia malayi [8] = assay: Compound causing 100% mortality of Brugia malayi female adult worms at 3.125 ppm concentration; type: functional; summary of the method: as §1
# Brugia malayi [9] = assay: Antifilarial activity of anthraquinone against Brugia malayi (female) at 5 ppm in the first 5 days (100% mortality); type: functional; settings: 120 h
# Brugia malayi [10] = assay: Antifilarial activity against Brugia malayi (female) at 5 ppm in the first 5 days (100% mortality); NM=No Mortality; type: functional, organism-based
compound,measurement,setting,value
O=C1c2ccc(O)c(O)c2C(=O)c2cccc(O)c21,mortality at 5 ppm,Brugia malayi [1],9%
Cc1cc2c(c(O)c1O)C(=O)c1c(O)cccc1C2=O,Mortality,Brugia malayi [2],5 days
same,mortality at 5 ppm,Brugia malayi [1],5%
same,mortality at 5 ppm,Brugia malayi [3],5%
same,Mortality,Brugia malayi [4],4 days
same,Mortality,Brugia malayi [5],2 days
same,Mortality,Brugia malayi [6],no mortality
same,Mortality,Brugia malayi [7],3 days
Cc1cc2c(c(O)c1O)C(=O)c1ccccc1C2=O,Mortality,Brugia malayi [2],5 days
same,mortality at 5 ppm,Brugia malayi [1],5%
same,mortality at 5 ppm,Brugia malayi [3],6%
same,Mortality,Brugia malayi [4],4 days
same,Mortality,Brugia malayi [8],6 days
same,Mortality,Brugia malayi [5],1 days
same,Mortality,Brugia malayi [7],3 days
COc1cc2c(c(C)c1OC)C(=O)c1c(O)cccc1C2=O,mortality at 5 ppm,Brugia malayi [1],9%
O=C1c2cccc(O)c2C(=O)c2c(O)ccc(O)c21,mortality at 5 ppm,Brugia malayi [1],9%
O=C1c2cc(O)c(O)cc2C(=O)c2c(O)cccc21,mortality at 5 ppm,Brugia malayi [1],5%
O=C1c2ccccc2C(=O)c2c1cc(O)c(O)c2O,Mortality,Brugia malayi [2],5 days
same,mortality at 5 ppm,Brugia malayi [1],5%
same,Mortality,Brugia malayi [4],4 days
same,Mortality,Brugia malayi [8],5 days
same,Mortality,Brugia malayi [5],2 days
same,Mortality,Brugia malayi [7],4 days
Cc1c(O)c(O)cc2c1C(=O)c1ccccc1C2=O,mortality at 5 ppm,Brugia malayi [9],7%
O=C1c2ccccc2C(=O)c2c1ccc(O)c2O [ATHRAQUINONES A],mortality at 5 ppm,Brugia malayi [1],5%
O=C1c2cccc(O)c2C(=O)c2c1ccc(O)c2O,mortality at 5 ppm,Brugia malayi [1],14%
COc1cccc2c1C(=O)c1c(cc(C)c(OC)c1O)C2=O,mortality at 5 ppm,Brugia malayi [1],7%
COc1c(C)cc2c(c1O)C(=O)c1c(O)cccc1C2=O,Mortality,Brugia malayi [2],8 days
same,Mortality,Brugia malayi [4],4 days
same,Mortality,Brugia malayi [10],No mortality
same,Mortality,Brugia malayi [5],1 days
same,Mortality,Brugia malayi [6],no mortality
same,Mortality,Brugia malayi [7],2 days
O=C1c2ccccc2C(=O)c2c(O)ccc(O)c21 [QUINIZARIN],mortality at 5 ppm,Brugia malayi [1],10%
COc1c(C)cc2c(c1OC)C(=O)c1ccccc1C2=O,mortality at 5 ppm,Brugia malayi [1],11%
O=C1c2ccccc2C(=O)c2c(O)cc(O)cc21,Mortality,Brugia malayi [10],No mortality
COc1c(C)cc2c(c1O)C(=O)c1ccccc1C2=O,Mortality,Brugia malayi [10],No mortality
O=C1c2cc(O)c(O)c(O)c2C(=O)c2cccc(O)c21,mortality at 5 ppm,Brugia malayi [1],5%
same,mortality at 5 ppm,Brugia malayi [3],6%
O=C1c2cc(O)cc(O)c2C(=O)c2cccc(O)c21,mortality at 5 ppm,Brugia malayi [1],7%
CCCSc1ccc2[nH]c(NC(=O)OC)nc2c1 [ALBENDAZOLE],mortality at 5 ppm,Brugia malayi [1],16%
same,mortality at 5 ppm,Brugia malayi [3],9%
Cc1c(O)c(O)cc2c1C(=O)c1c(O)cccc1C2=O,mortality at 5 ppm,Brugia malayi [1],3%
same,mortality at 5 ppm,Brugia malayi [3],5%
